# Wee1 degr inh: human Wee1 degradation inhibition, primary screen; AID 1321; HeLa Luc-Wee1K328M stability, luciferase luminescence; 100% = proteasome inhibitor MG132 effect; P30291; reporter increase, % at 5 µM; hit rate 1.2% among 220,000;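 active = activation above the mean of all tested compounds plus 3 SD, set per screening run, cut at about 8.8% in these data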;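 note: cells exposed to compound for 20 h before luminescence read; 0% = DMSO alone and 100% = MG132 at 30 µM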
# Target sequence (P30291 whole entry K328M): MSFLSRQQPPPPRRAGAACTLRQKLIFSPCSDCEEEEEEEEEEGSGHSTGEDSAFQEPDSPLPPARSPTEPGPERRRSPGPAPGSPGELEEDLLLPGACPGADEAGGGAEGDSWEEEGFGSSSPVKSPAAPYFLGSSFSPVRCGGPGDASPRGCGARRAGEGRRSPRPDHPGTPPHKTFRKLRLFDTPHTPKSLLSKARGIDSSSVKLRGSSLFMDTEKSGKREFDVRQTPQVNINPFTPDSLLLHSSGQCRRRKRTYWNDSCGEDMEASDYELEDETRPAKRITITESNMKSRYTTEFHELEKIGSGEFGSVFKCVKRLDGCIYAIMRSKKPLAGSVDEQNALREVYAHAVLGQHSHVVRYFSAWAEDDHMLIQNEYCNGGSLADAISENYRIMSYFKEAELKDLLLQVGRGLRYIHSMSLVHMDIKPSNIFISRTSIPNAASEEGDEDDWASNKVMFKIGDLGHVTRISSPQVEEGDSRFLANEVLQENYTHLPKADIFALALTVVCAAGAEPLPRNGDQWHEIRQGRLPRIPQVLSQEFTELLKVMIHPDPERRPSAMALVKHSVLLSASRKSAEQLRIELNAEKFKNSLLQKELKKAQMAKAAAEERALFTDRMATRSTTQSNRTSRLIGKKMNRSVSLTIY
# bCat nuc transl: modulators of beta-catenin nuclear translocation; HeLa beta-catenin nuclear translocation, immunofluorescence imaging; nuclear translocation activity, % at 5 µM; hit rate 0.3% among 190,000;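 active = nuclear translocation activity above 50% at 5 µM, with a well cell count of 50 or more; inconclusive = wells under 50 cells across six images, flagged as toxic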;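 note: per-cell ratio of nuclear to cytoplasmic median beta-catenin stain intensity; plate controls were DMSO negative control for no effect and GSK-3 inhibitor IX positive control for full effect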
#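 Assay system: human HeLa cells, native beta-catenin; doses: 5 µM primary, 0.02–20 µM confirmation; incubation: compound treatment 24 h, 37°C, 5% CO2; technique: fluorescence imaging of beta-catenin antibody stain plus DAPI; measure: % activation, nuclear-to-cytoplasmic median beta-catenin signal ratio per cell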
# MT stabilize HCS: microtubule stabilization, imaging screen; HeLa tubulin immunostaining HCS, 24 h; share of cells brighter than vehicle mean+2SD; % tubulin-high responders, % at 10 µM; hit rate 0.83% among 200,000; AID 2205;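 active = plate Z-score above 3 for both tubulin-high and condensed-nucleus cell shares, with cell loss under 80%, at 10 µM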;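 note: anti alpha tubulin signal scored within the nucleus-defined area of each cell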
# Autophagy HCS: modulators of autophagy; MEF GFP-LC3 puncta imaging; test concentration mostly 10 µM; hit rate 0.98% among 190,000; calls only at 10 µM (by protocol);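 active = percentage of spot-positive cells more than 3 SD above its plate mean, without a fluorescence outlier flag or 80% toxicity; inconclusive = no clear call, values can overlap the other calls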;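 note: spot-positive cell cutoff set from DMSO-treated cells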
# Ins promoter up: MIN6 insulin promoter up-regulation; MIN6 insulin promoter-GFP reporter, high-content imaging; hits give high values; z-score at 5 µM; hit rate 0.3% among 190,000; AID 1625;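 active = z-score above 3 at 5 µM with at least 500 cells counted in the well; inconclusive = wells under 500 cells, flagged as cytotoxic or low count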
# Active calls of the source: *; i = inactive; ? = inconclusive; · = not tested or not shown; + = active, no number. Only some compounds are listed: those with a hit (about 2.9% of all), similar ones and a draw of the others.
SMILES,Wee1 degr inh,bCat nuc transl,MT stabilize HCS,Autophagy HCS,Ins promoter up
CCN1CCN(C(=O)/C=C/c2ccccc2[N+](=O)[O-])CC1,-2,0,3,i,0.52
Cc1ccc(Cl)cc1N1CCN(C(=O)c2cn(C)c(=O)c3c2c2ccccc2n3C)CC1,-1,139*,16,i,-1.8
COc1cc(C2Nc3cccc4cccc(c34)N2)cc(OC)c1OC(C)=O,7,-1,16*,i,-0.5
COc1cc(NS(=O)(=O)c2ccc(OC)c(C)c2C)c(OC)cc1Cl,5,81*,39*,i,-0.24
COc1ccc(/C=C/CN2CCCC(C(=O)c3ccc(OC)c(F)c3)C2)cc1 (stereo not given),9.1*,0,2,i,-0.94
CCOc1ccc(C(=O)NCC(=O)OCc2cc([N+](=O)[O-])cc3c2OCOC3)cc1OCC,-1,-2,1,i,0.95
O=C(Cn1ncc(Cl)c(Cl)c1=O)N1CCN(S(=O)(=O)c2ccc3ccccc3c2)CC1,-2,1,8,+,-4.4
Cc1ccc(N=Nc2c(=O)[nH]n3c(C)cc(C)nc23)cc1,11*,·,2,i,·
COc1cc(N/C(N)=N/c2nc(C)cc(C)n2)c(OC)cc1Cl,-1,1,3,i,-0.47
COc1ccc(C=C2C(=O)c3ccccc3C2=O)cc1O,-2,-1,5,i,0.5
Cc1ccc(NC(=O)CSc2nnc(-c3ccncc3)o2)cc1C,-2,-2,2,i,-0.28
CCn1cc(/C=N/NC(=O)COc2cccc3cccnc23)c2ccccc21,4,-2,2,i,0.17
O=C(/C=C/c1ccco1)NC(=S)Nc1ccc(N2CCOCC2)c(Cl)c1,-2,0,48*,i,-0.77
CCn1ncc(Br)c1C(=O)Nc1ccc2c(c1)OCCO2,-1,2,6,i,-0.85
Cc1ccc(C(=O)OCC(=O)NCc2cccs2)c(C)c1,1,-4,3,+,0.32
CCOC(=O)/C(=N/Nc1ccc(Cl)cc1)Sc1nnnn1-c1ccc(C)cc1,11*,1,2,i,-0.41
CCC1=Nc2cc(C(=O)NCCCOC)ccc2Sc2ccccc21,4,·,25*,+,-0.94
COc1ccc(Nc2ncccc2C(=O)Nc2ccccc2)cc1,2,2,4,+,1.1
CCOc1ccc(Nc2cc(C)nc(-n3nc(C)cc3C)n2)cc1,-3,87*,16,i,-0.92
O=C(Nc1ccc(N2CCCC2)c(Cl)c1)c1ccco1,0,-4,3,i,0.19
CCn1cc(C(=O)OCC(=O)c2ccc(Cl)cc2)c(=O)c2ccc(C)nc21,-1,0,3,i,·
C/C(=N\NC(=O)CSc1nc(C)[nH]c1[N+](=O)[O-])c1ccc(F)cc1,-1,-5,·,·,0.31
Cc1cc(NC(=O)COC(=O)c2ccc(S(=O)(=O)N3CCCc4ccccc43)cc2)no1,4,70*,35*,i,-1
C/C=C/c1ccc(OCCCCOc2c(OC)cccc2OC)c(OC)c1,15*,-1,2,i,0.44
O=C1Nc2ccccc2/C1=N\c1sc2c(c1C(=O)Nc1ccccc1)CCCC2,-1,-7,4,+,-1.3
SMILES,Wee1 degr inh,bCat nuc transl,MT stabilize HCS,Autophagy HCS,Ins promoter up
Cc1cc(C)c2nc(SCC(=O)Nc3ccccc3N3CCOCC3)c(C#N)cc2c1,0,·,5,i,·
CCc1ccc(NC(=O)CS(=O)CC(=O)NC(C)CCc2ccco2)cc1 (stereo not given),-3,0,3,+,·
COc1ccc2c(c1)C(=O)CC(O)(C(F)F)O2 (stereo not given),9.8*,-1,·,·,-0.25
Cc1ccc(C2c3c(-c4ccccc4O)n[nH]c3C(=O)N2Cc2ccncc2)cc1 (stereo not given),-1,-1,27*,i,-0.22
O=C(Nc1ccccc1N1CCN(c2ccccc2)CC1)C12CC3CC(CC(C3)C1)C2,-1,-1,3,+,-0.83
Fc1ccccc1NC(=S)Nc1ccc(CN2CCOCC2)cc1,0,2,3,i,1.1
S=C(Nc1ccc(Br)cc1Cl)Nn1cnnc1,-3,-3,4,i,-0.14
CN(C)S(=O)(=O)c1cccc(NC(=O)CSc2nc3c(cc2C#N)C(=O)CC(C)(C)C3)c1,9,6,24*,i,0.73
CN(C)S(=O)(=O)c1cccc(NC(=O)CN2C(=O)C3C4C=CC(C4)C3C2=O)c1 (stereo not given),-1,-2,2,i,0.12
O=C(COC(=O)c1ccc(=O)[nH]c1)Nc1cccc(S(=O)(=O)N2CCOCC2)c1,2,-1,·,·,0.14
CCOC(=O)N1CCC(NS(=O)(=O)c2ccc(NC(C)=O)c(Cl)c2)CC1,0,-4,·,·,-0.05
CCOc1ccc(NC(=S)N(CCOC)C(C)c2ccco2)cc1 (stereo not given),-1,1,·,·,0.27
Cc1cc(Nc2nc3ccccc3nc2Cl)n(-c2ccccc2)n1,0,·,12*,i,-0.75
Cc1c(C(=O)N/N=C/c2ccccc2)[nH]c2ccc(Cl)cc12,-3,56*,13,i,-0.16
O=C(CN1C(=O)c2ccccc2S1(=O)=O)Nc1ccc(S(=O)(=O)N2CCCC2)cc1,0,0,4,i,0.94
O=C(NNC(=S)Nc1ccccc1)Nc1ccccc1,8,0,4,i,0.47
CCOC(=O)c1c(NCc2ccccc2)n[nH]c1C,0,·,2,i,-0.18
O=C1/C(=N\S(=O)(=O)c2cccs2)C([n+]2ccc(CCCc3ccccc3)cc2)=C([O-])c2ccccc21,-2,-2,·,·,-0.95
O=C(NCc1nc(-c2ccccc2)no1)c1cccs1,3,-3,2,i,0.81
COc1ccc(-c2nnc(SCC(=O)Nc3ncc(C)s3)n2-c2ccccc2)cc1OC,9.9*,32,58*,i,-0.11
O=C(CSc1ccccc1[N+](=O)[O-])NC1CCS(=O)(=O)C1 (stereo not given),3,-1,3,i,0.81
C[C@@H](C(=O)NCc1ccccc1)[C@@H]1C[C@@]1(C)[C@@H](NC(=O)OCc1ccccc1)c1ccccc1,-1,0,3,i,0.62
CC(=O)N1CC(=O)N=C1SCC(=O)Nc1nc(-c2ccccc2)c(-c2ccccc2)s1,-3,-1,2,i,·
CCOC(=O)/C=C/C(=O)Nc1ccc(S(=O)(=O)N(C)c2ccccc2)cc1,10*,-1,4,i,0.16
COc1ccc(C(=O)c2sc3nc(-c4ccc(OC)cc4)ccc3c2N)cc1,1,-1,2,+,0.68
O=C(COC(=O)Cc1n[nH]c(=O)c2ccccc12)Nc1ccc(Cl)cc1F,8.9*,1,4,i,0.19
CC(O)CNc1ccc([N+](=O)[O-])cc1S(=O)(=O)N1CCOCC1 (stereo not given),-1,-3,2,i,-0.2
N#Cc1c(NC(=O)c2ccccc2)sc2c1CCC2,11*,·,33*,i,0.31
COc1ccccc1C1CC(=O)NC(C)=C1C(=O)OCC1CCCO1 (stereo not given),4,-2,2,i,0.3

# Screening data (PubChem)
